Measured values taken from ChEMBL document CHEMBL1212693, “Dorsomorphin inhibits BMP signals required for embryogenesis and iron metabolism” (Nat Chem Biol, 2008).
Activity calls are given as the source filed them. No cut-off for these calls is given here.

What was measured:
[1] = system: C2C12; experiment: Cytotoxicity against mouse C2C12 cells at 4 uM by Cell Titer Glo assay; format: cell-based; details: c2c12, 4 µM
Method in brief: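 C2C12 cells seeded at 2,000 cells/well in DMEM with 2% FBS and treated in quadruplicate with BMP ligands plus compound or vehicle. Viability measured by Cell-titer Glo after 5 d culture, using replicate wells treated identically to those for alkaline phosphatase.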

[2] = organism: Danio rerio; experiment: Inhibition of BMPR1 in zebrafish assessed as penetrance of normal embryonic axis dorsalization at 10 uM treated at 3 hrs post-fertilization measured at 48 hrs; design: scale not given: the % may be the effect or the level left
[3] = organism: Mus musculus; experiment: Inhibition of BMPR1-mediated Smad-8 phosphorylation in BMP2-stimulated mouse BMPR2 deficient PASMC at 4 uM treated 30 mins before BMP2 measured after 30 mins by immunoblot analysis
[4] = organism: Danio rerio; experiment: Inhibition of BMPR1 in zebrafish assessed as penetrance of normal embryonic axis dorsalization at 10 uM treated continuously from 10 hrs post-fertilization measured at 48 hrs; design: scale not given: the % may be the effect or the level left
[5] = organism: Danio rerio; experiment: Inhibition of BMPR1 in zebrafish assessed as severity of embryonic axis dorsalization at 10 uM treated at 4 to 8 hrs post-fertilization measured at 48 hrs; design: scale not given: the % may be the effect or the level left
[6] = organism: Danio rerio; experiment: Inhibition of BMPR1 in zebrafish assessed as penetrance of mild embryonic axis dorsalization at 10 uM treated at 2 to 6 hrs post-fertilization measured at 48 hrs; design: scale not given: the % may be the effect or the level left
Method in brief: (§1)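 Compound added at the stated times and concentrations. Gross morphology scored visually at up to 48 h.p.f. for dorsalization of the embryonic axis.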

[7] = organism: Danio rerio; experiment: Inhibition of BMPR1 in zebrafish assessed as penetrance of normal embryonic axis dorsalization at 0.5 uM treated at 3 hrs post-fertilization measured at 48 hrs; design: scale not given: the % may be the effect or the level left
[8] = organism: Danio rerio; experiment: Inhibition of BMPR1 in zebrafish assessed as penetrance of mild embryonic axis dorsalization at 1 uM treated at 3 hrs post-fertilization measured at 48 hrs; design: scale not given: the % may be the effect or the level left; method in brief: as §1
[9] = organism: Danio rerio; experiment: Inhibition of BMPR1 in zebrafish assessed as embryonic axis dorsalization at 20 uM treated at 2 hrs post-fertilization measured after 36 hrs in presence of 1 ng chordin morpholino
Method in brief: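 Wild-type zebrafish embryos injected with 1 ng chordin morpholino, then exposed to vehicle or compound (20 µM) at 2 h.p.f. Photographed at 36 h.p.f. to score the intermediate cell mass and ventral tail fin structures.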

[10] = system: Danio rerio; experiment: Inhibition of iron-dextran conjugate-induced Smad-5 phosphorylation in zebrafish at 23 ug/g, iv after 1 hr relative to control; format: functional
[11] = (§2) Inhibition of BMPR1-mediated Smad-8 phosphorylation in BMP4-stimulated mouse PASMC treated 30 mins before BMP4 challenge measured after 30 mins by immunoblot analysis
Method in brief: (§3)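 Mouse PASMCs were held 24 h in RPMI with 0.5% FCS. They were preincubated 30 min with test agent, noggin or vehicle, then exposed to recombinant BMP4 for 30 min. SDS lysates were immunoblotted for phospho-SMAD1/5/8 and bands quantified by phosphorimager. Dose-dependence was fitted as a Hill plot.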

[12] = organism: Mus musculus; experiment: as §2; method in brief: as §3
[13] = organism: Danio rerio; experiment: Inhibition of BMPR1 in zebrafish assessed as penetrance of mild embryonic axis dorsalization at 7.5 uM treated at 3 hrs post-fertilization measured at 48 hrs; design: scale not given: the % may be the effect or the level left; method in brief: as §1
[14] = organism: Mus musculus; experiment: Inhibition of BMPR1-mediated Smad-5 phosphorylation in BMP6-stimulated mouse BMPR2 deficient PASMC at 4 uM treated 30 mins before BMP6 challenge measured after 30 mins by immunoblot analysis
[15] = organism: Mus musculus; experiment: Inhibition of ALK3-mediated Smad-1 phosphorylation in BMPR2 deficient mouse PASMC at 10 uM by immunoblot analysis
Method in brief: (§4)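 BMPR-II–deficient mouse PASMCs (RPMI, 10% FBS) transiently transfected with constitutively active ALK2, ALK3 or ALK6 cDNA, or plasmid-only control. Incubated with or without compound (10 µM). Extracts lysed in SDS buffer, run on SDS-PAGE and immunoblotted for phospho-SMAD1/5/8; quantitated by phosphorimager.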

[16] = system: Mus musculus; experiment: Inhibition of iron-dextran conjugate-induced Smad-5 phosphorylation in C57BL/6 mouse at 23 ug/g, iv after 1 hr; format: functional, organism-based
[17] = organism: Danio rerio; experiment: Inhibition of BMPR1 in zebrafish assessed as penetrance of mild embryonic axis dorsalization at 10 uM treated at 4 to 8 hrs post-fertilization measured at 48 hrs; design: scale not given: the % may be the effect or the level left; method in brief: as §1
[18] = organism: Danio rerio; experiment: Inhibition of BMPR1 in zebrafish assessed as penetrance of moderate embryonic axis dorsalization at 10 uM treated at 2 to 6 hrs post-fertilization measured at 48 hrs; design: scale not given: the % may be the effect or the level left; method in brief: as §1
[19] = organism: Mus musculus; experiment: Inhibition of ALK2-mediated Smad-5 phosphorylation in BMPR2 deficient mouse PASMC at 10 uM by immunoblot analysis; method in brief: as §4
[20] = molecular target: Vascular endothelial growth factor receptor 2 (Danio rerio) (UniProt Q5GIT4); experiment: Inhibition of KDR in zebrafish assessed as embryonic axis dorsalization at 10 uM treated occasionally at 6 to 8 hrs post-fertilization measured at 48 hrs
Chain of Vascular endothelial growth factor receptor 2 (Danio rerio) (Q5GIT4 whole entry): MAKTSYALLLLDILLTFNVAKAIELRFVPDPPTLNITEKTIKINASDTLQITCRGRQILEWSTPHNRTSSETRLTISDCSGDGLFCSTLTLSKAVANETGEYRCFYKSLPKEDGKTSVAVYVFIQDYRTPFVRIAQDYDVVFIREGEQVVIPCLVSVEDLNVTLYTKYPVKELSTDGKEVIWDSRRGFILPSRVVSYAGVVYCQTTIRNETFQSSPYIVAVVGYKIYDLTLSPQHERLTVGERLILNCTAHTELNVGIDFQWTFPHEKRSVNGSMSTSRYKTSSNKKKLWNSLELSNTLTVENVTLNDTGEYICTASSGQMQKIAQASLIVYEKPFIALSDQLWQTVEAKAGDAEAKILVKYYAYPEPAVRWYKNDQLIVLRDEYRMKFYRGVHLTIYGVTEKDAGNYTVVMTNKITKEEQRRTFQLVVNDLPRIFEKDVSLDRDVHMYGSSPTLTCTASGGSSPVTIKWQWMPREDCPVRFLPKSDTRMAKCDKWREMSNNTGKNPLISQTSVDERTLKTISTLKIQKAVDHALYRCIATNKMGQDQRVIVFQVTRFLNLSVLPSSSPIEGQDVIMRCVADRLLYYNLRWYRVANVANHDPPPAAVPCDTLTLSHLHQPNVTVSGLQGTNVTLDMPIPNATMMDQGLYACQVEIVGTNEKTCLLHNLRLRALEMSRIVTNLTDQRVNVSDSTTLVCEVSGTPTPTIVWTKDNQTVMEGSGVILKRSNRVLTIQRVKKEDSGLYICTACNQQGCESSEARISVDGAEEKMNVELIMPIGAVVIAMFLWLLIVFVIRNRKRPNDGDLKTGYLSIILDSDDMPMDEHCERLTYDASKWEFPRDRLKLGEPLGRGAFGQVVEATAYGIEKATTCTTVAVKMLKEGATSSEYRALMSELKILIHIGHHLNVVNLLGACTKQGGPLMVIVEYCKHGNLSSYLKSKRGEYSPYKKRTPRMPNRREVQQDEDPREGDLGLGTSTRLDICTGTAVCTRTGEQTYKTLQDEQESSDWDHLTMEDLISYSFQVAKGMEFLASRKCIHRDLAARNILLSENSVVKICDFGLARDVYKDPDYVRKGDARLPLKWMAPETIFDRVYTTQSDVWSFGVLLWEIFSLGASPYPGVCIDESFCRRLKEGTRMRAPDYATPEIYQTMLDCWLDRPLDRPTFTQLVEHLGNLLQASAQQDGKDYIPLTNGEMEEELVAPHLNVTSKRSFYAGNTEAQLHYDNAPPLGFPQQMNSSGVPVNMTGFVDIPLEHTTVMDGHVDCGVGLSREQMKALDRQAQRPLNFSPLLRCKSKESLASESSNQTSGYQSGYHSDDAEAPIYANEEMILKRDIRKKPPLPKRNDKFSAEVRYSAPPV
Method in brief: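 Newly fertilised WT zebrafish eggs were arrayed in triplicate in E3 buffer and kept at 28.5 °C. Compound (10 µM) was added at 6–8 h.p.f. Gross morphology was inspected visually for dorsalisation or ventralisation of the embryonic axis, with photographs at 36–48 h.p.f.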

[21] = organism: Danio rerio; experiment: Inhibition of BMPR1 in zebrafish assessed as severity of embryonic axis dorsalization at 1 uM treated at 3 hrs post-fertilization measured at 48 hrs; design: scale not given: the % may be the effect or the level left
[22] = organism: Danio rerio; experiment: Inhibition of BMPR1 in zebrafish assessed as severity of embryonic axis dorsalization at 10 uM treated at 2 to 6 hrs post-fertilization measured at 48 hrs; design: scale not given: the % may be the effect or the level left
[23] = organism: Danio rerio; experiment: Inhibition of BMPR1 in zebrafish assessed as penetrance of mild embryonic axis dorsalization at 10 uM treated continuously from 2 hrs post-fertilization measured after 48 hrs; design: scale not given: the % may be the effect or the level left; method in brief: as §1
[24] = organism: Mus musculus; experiment: Inhibition of BMPR1-mediated Smad-1 phosphorylation in BMP4-stimulated mouse PASMC at 100 to 200 ng/ml treated 30 mins before BMP4 challenge measured after 30 mins by immunoblot analysis
Method in brief: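 Mouse PASMCs were serum-reduced 24 h in 0.5% FCS RPMI, pretreated 30 min with noggin or vehicle, then given BMP4 for 30 min. Lysates in SDS buffer were immunoblotted for phospho-SMAD1/5/8 and phospho-MAPK p38, and signals were quantitated by phosphorimager.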

[25] = organism: Danio rerio; experiment: Inhibition of BMPR1 in zebrafish assessed as penetrance of mild embryonic axis dorsalization at 5 uM treated at 3 hrs post-fertilization measured at 48 hrs; design: scale not given: the % may be the effect or the level left; method in brief: as §1
[26] = organism: Danio rerio; experiment: Inhibition of BMPR1 in zebrafish assessed as increase in egr2b expression at 10 uM treated at 12 hrs post-fertilization measured at 48 hrs
[27] = organism: Danio rerio; experiment: Inhibition of BMPR1 in zebrafish assessed as penetrance of normal embryonic axis dorsalization at 10 uM treated at 2 to 8 hrs post-fertilization measured at 48 hrs; design: scale not given: the % may be the effect or the level left
[28] = organism: Danio rerio; experiment: Inhibition of BMPR1 in zebrafish assessed as penetrance of normal embryonic axis dorsalization at 10 uM treated at 4 to 8 hrs post-fertilization measured at 48 hrs; design: scale not given: the % may be the effect or the level left
[29] = organism: Danio rerio; experiment: Inhibition of BMPR1 in zebrafish assessed as penetrance of normal embryonic axis dorsalization at 0.2 uM treated at 3 hrs post-fertilization measured at 48 hrs; design: scale not given: the % may be the effect or the level left
[30] = organism: Danio rerio; experiment: Inhibition of BMPR1 in zebrafish assessed as penetrance of mild embryonic axis dorsalization at 10 uM treated at 3 hrs post-fertilization measured at 48 hrs; design: scale not given: the % may be the effect or the level left; method in brief: as §1

## c1cc(-c2cnn3cc(-c4ccc(OCCN5CCCCC5)cc4)cnc23)ccn1 [DORSOMORPHIN]
[1]
  Activity: Non-toxic
[2]
  Activity: 0%
[3]
  inhibition: Active
[4]
  Activity: 100%
[5]
  Activity: 0%
[6]
  Activity: 17%
[7]
  Activity: 100%
[8]
  Activity: 0%
[9]
  inhibition: Active
[10]
  fold change (FC): 3
[11]
  IC50: 470 nM
[12]
  inhibition: Dose-dependent effect
[13]
  Activity: 58%
[14]
  inhibition: Active
[15]
  inhibition: Active
[16]
  inhibition: Active
[17]
  Activity: 65%
[18]
  Activity: 44%
[19]
  inhibition: Active
[20]
  inhibition: inactive
[21]
  Activity: 0%
[22]
  Activity: 39%
[23]
  Activity: 0%
[24]
  inhibition: Active
[25]
  Activity: 19%
[26]
  Activity: Active
[27]
  Activity: 0%
[28]
  Activity: 0%
[29]
  Activity: 100%
[30]
  Activity: 3%
